According to ChEMBL document CHEMBL3612017, “Rigidified A3 Adenosine Receptor Agonists: 1-Deazaadenine Modification Maintains High in Vivo Efficacy” (ACS Med Chem Lett, 2015):

Experiments:
[1] = molecular target: T1, Adenosine receptor A1 (Homo sapiens) (UniProt P30542); assay: Displacement of [3H]N6-R-phenylisopropyladenosine from human adenosine A1 receptor expressed in CHO cell membranes at 10 uM
T1 sequence (whole entry): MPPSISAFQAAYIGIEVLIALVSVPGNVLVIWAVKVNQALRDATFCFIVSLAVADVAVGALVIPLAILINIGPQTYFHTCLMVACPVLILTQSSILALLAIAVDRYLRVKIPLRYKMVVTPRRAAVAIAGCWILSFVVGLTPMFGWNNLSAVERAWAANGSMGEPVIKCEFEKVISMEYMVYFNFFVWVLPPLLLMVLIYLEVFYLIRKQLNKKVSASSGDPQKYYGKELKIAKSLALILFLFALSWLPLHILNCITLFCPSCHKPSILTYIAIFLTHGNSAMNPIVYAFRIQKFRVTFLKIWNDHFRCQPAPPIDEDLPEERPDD
Outline: (§1)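 Radioligand binding at the human receptor subtypes. Nonspecific binding was defined with adenosine 5′-N-ethyluronamide (10 μM). Ki values came from displacement curves, mean ± SEM, n = 3 unless noted. Single-point data were expressed as % inhibition of binding at 10 μM.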

[2] = molecular target: Adenosine receptor A2a (Homo sapiens) (UniProt P29274); assay: Displacement of [3H]2-[p-(2-carboxyethyl)phenyl-ethylamino]-5'-Nethylcarboxamidoadenosine from human adenosine A2A receptor expressed in HEK293 cell membranes at 10 uM; outline: as §1
Sequence of Adenosine receptor A2a (Homo sapiens) (P29274 whole entry): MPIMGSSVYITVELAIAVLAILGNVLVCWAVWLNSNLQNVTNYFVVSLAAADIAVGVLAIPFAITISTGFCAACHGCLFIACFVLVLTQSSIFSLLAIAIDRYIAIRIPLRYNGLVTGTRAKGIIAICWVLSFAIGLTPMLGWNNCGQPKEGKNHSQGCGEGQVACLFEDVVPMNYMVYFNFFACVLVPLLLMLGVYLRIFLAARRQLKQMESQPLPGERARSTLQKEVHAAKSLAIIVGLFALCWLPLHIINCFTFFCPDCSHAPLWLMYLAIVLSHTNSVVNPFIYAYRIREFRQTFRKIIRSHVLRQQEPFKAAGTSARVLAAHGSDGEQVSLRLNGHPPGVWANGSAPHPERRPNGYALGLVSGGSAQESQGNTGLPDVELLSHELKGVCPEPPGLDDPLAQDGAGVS

Adenosine receptor A3 = molecular target: T2, Adenosine receptor A3 (Homo sapiens, UniProt P0DMS8); assay: Displacement of [125I]N6-(4-amino-3-iodobenzyl)adenosine-5'-N-methyluronamide from human adenosine A3 receptor expressed in CHO cell membranes
T2 sequence (P0DMS8 whole entry): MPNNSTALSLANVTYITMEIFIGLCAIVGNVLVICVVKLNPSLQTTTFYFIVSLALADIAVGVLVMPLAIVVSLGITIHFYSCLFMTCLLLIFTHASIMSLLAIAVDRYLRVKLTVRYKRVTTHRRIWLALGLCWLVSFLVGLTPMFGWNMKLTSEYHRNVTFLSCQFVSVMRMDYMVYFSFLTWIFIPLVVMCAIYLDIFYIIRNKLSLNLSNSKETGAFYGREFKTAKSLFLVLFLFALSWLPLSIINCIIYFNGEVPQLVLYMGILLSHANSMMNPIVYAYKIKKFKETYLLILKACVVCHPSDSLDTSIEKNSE

Mus musculus [3] = assay: Analgesic activity in mouse chronic constriction injury model of neuropathic pain assessed as protection of ipsilateral hind paw mechanoallodynia of sciatic nerve at 0.3 to 30 umol/kg administered through oral gavage at point of peak pain on day 7 relative to control measured at 1 hr; format: functional
Outline: (§2)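 Mice had sciatic nerve chronic constriction injury. Compound was given by oral gavage on day 7, at peak pain. Mechanoallodynia was scored on the ipsilateral and contralateral hind paws at the 1 h and 3 h time points, as % protection. n = 4 per group, some n = 3.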

Mus musculus [4] = assay: Analgesic activity in mouse chronic constriction injury model of neuropathic pain assessed as protection of ipsilateral hind paw mechanoallodynia of sciatic nerve at 0.3 to 30 umol/kg administered through oral gavage at point of peak pain on day 7 measured at 3 hrs; format: functional; outline: as §2
Mus musculus [5] = assay: Analgesic activity in mouse chronic constriction injury model of neuropathic pain assessed as time of peak protection at 0.3 to 30 umol/kg administered through oral gavage at point of peak pain on day 7; format: functional; outline: as §2
Mus musculus [6] = assay: Effect on contralateral side hind paw in mouse chronic constriction injury model of neuropathic pain at 0.3 to 30 umol/kg administered through oral gavage at point of peak pain on day 7; format: ADME, organism-based; details: in vivo; outline: as §2
Adenosine receptor A1 = molecular target: T3, Adenosine receptor A1 (Homo sapiens, UniProt P30542); assay: Displacement of [3H]N6-R-phenylisopropyladenosine from human adenosine A1 receptor expressed in CHO cell membranes; outline: as §1
T3 sequence (P30542 whole entry): T1 sequence (whole entry)

Mus musculus [7] = assay: Analgesic activity in intraperitoneally dosed mouse chronic constriction injury model of neuropathic pain; format: functional; details: ip
Mus musculus [8] = assay: Analgesic activity in intraperitoneally dosed mouse chronic constriction injury model of neuropathic pain assessed as time of peak protection; format: functional

Compound	inhibition [1]	inhibition [2]	Ki (Adenosine receptor A3)	Emax (Mus musculus [3])	Activity (Mus musculus [4])	Time (Mus musculus [5])	Activity (Mus musculus [6])	Ki (Adenosine receptor A1)	ED50 (Mus musculus [7])	Time (Mus musculus [8])
CCCCNc1nc(C#Cc2ccc(Cl)s2)nc2c1ncn2[C@H]1[C@H](O)[C@H](O)[C@]2(C(=O)NC)C[C@H]12	6%	0%	2.9 nM	68%	24%	1 h	Non-toxic	–	–	–
CCCNc1cc(C#Cc2ccc(Cl)s2)nc2c1ncn2[C@H]1[C@H](O)[C@H](O)[C@]2(C(=O)NC)C[C@H]12	–	11%	38 nM	–	–	–	–	2440 nM	–	–
CNC(=O)[C@@]12C[C@@H]1[C@@H](n1cnc3c(NC4CC4)nc(C#Cc4ccc(Cl)s4)nc31)[C@H](O)[C@@H]2O	47%	44%	1 nM	76%	36%	1 h	Non-toxic	–	–	–
CNC(=O)[C@@]12C[C@@H]1[C@@H](n1cnc3c(NC4CCC4)nc(C#Cc4ccc(Cl)s4)nc31)[C@H](O)[C@@H]2O	39%	34%	4.5 nM	97%	95%	1 h	Non-toxic	–	–	–
CNC(=O)[C@@]12C[C@@H]1[C@@H](n1cnc3c(NC(C)C)nc(C#Cc4ccc(Cl)s4)nc31)[C@H](O)[C@@H]2O	26%	17%	2.9 nM	88%	39%	1 h	Non-toxic	–	–	–
NCC1(CC(=O)O)CCCCC1 [GABAPENTIN]	–	–	–	–	–	–	–	–	140 µmol/kg	1 h
CNC(=O)[C@@]12C[C@@H]1[C@@H](n1cnc3c(NCC4CC4)nc(C#Cc4ccc(Cl)s4)nc31)[C@H](O)[C@@H]2O	24%	3%	7.9 nM	94%	85%	1 h	Non-toxic	–	–	–
CNC(=O)[C@@]12C[C@@H]1[C@@H](n1cnc3c(NC4CC4)cc(C#Cc4ccc(Cl)s4)nc31)[C@H](O)[C@@H]2O	26%	11%	10 nM	–	–	–	–	–	–	–
CNC(=O)[C@@]12C[C@@H]1[C@@H](n1cnc3c(NCC4CC4)nc(-n4cc(-c5ccc(Cl)s5)nn4)nc31)[C@H](O)[C@@H]2O	–	44%	9.4 nM	–	–	–	–	1350 nM	–	–
